From ChEMBL document CHEMBL1142957, “Total structure and inhibition of tumor cell proliferation of laxaphycins” (J Med Chem, 2007) come the findings set out here.

In assay [1] the test system is CCRF-CEM. In words: Cytotoxicity against drug-sensitive CCRF-CEM cells after 72 hrs. The class given is cell-based. As to conditions: Homo sapiens. In a few lines: (§1)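 Leukemic lymphoblasts (parent CCRF-CEM, Pgp-overexpressing CEM/VLB100, topo II-altered CEM/VM-1) grown in RPMI 1640 with 10% FCS and antibiotics, 37 °C, 5% CO2. Serial dilutions in medium added to 2 × 10⁵ cells/mL for 3 days, medium not renewed. Survivors counted on a Coulter counter. Triplicate, averaged.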

The nature of assay [2]: Cytotoxicity against vinblastine-resistant CEM/VLB100 cells after 72 hrs. The class given is cell-based. As to conditions: Homo sapiens, CEM/VLB100, 72 h. The essentials: as §1
Assay [3] is described as follows: Cytotoxicity against teniposide-resistant CEM/VM1 cells after 72 hrs. The class given is cell-based. The following applies: Homo sapiens, CEM-VM1, 72 h. In a few lines: as §1
Assay [4] relates to CCRF-CEM. The assay can be described thus: Ratio of IC50 for vinblastine-resistant CEM/VLB100 cells over IC50 for drug-sensitive CCRF-CEM cells. Type of assay: functional, Homo sapiens.
Assay [5] deals with CCRF-CEM. In words: Ratio of IC50 for teniposide-resistant CEM/VM1 cells over IC50 for drug-sensitive CCRF-CEM cells. Type of assay: functional, Homo sapiens.

By IC50 is commonly meant the point on the concentration scale where inhibition reaches its midpoint. Read a low IC50 as greater potency. For the molecule `CCCCCCC[C@@H]1CC(=O)N[C@@H](C(C)C)C(=O)N[C@@H]([C@@H](O)C(C)C)C(=O)N[C@@H](C)C(=O)N[C@H]([C@@H](O)C(C)C)C(=O)N[C@@H](CCC(N)=O)C(=O)N(C)[C@@H]([C@@H](C)CC)C(=O)N[C@H]([C@@H](O)C(N)=O)C(=O)N[C@@H]([C@@H](C)O)C(=O)N2C[C@H](O)C[C@H]2C(=O)N[C@H](CC(C)C)C(=O)N[C@@H]([C@@H](C)O)C(=O)N1` [LAXAPHYCIN B3], the IC50 amounted to 1500 nM in assay [1], 1350 nM in assay [2] and 1450 nM in assay [3]. Further, the “Ratio IC50” value stood at 0.9 in assay [4] and 1 in assay [5].
